Measured values reported in the RNAGym collection of RNA variant scans (doi:10.1126/science.aae0568).
This sample holds only a part of the variants without activity.

B1: tRNA (parent)
chain: GUUCCGUUGGCGUAAUGGUAACGCGUCUCCCUCCUAAGGAGAAGACUGCGGGUUCGAGUCCCGUACGGAACG

Variants of: B1
Test: yeast fitness relative to wild type (ratio to wild type); higher = fitter; tRNA-Arg(CCU), competitive growth, 37 C, YPD
In short: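 Start and end populations of a pooled competition were compared by 100-nucleotide paired-end sequencing of gene amplicons. The Saccharomyces cerevisiae strains carried tRNA-Arg(CCU) gene variants at the native genomic locus, synthesised with a 3% per-site mutation rate at 69 sites, and competed in YPD at 37°C for 24 hours in six parallel replicates. Darwinian fitness relative to wild type was based on the change in genotype frequencies. Genotypes required ≥ 100 starting reads, and estimates < 0.5 were set to 0.5.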

Row | Variant | yeast fitness
1 | GUUCCGUUGGCGUAUUGGUAACGCGUCUCCCUCCUAAGGAGAAGAAUGCGGGUUCGAGUCCCGUACGUACCG [A15U C46A G68U A70C] | ≤ 0.5
2 | GUUCCGUUGGCGUAUUGGUAACGCGUCUCUCUCCUAGGGAGAAGACUGCGGGUUCGAGUCCCGUACGGAACG [A15U C30U A37G] | ≤ 0.5
3 | GUUCCGUUGGCGUAUGGGUAACGCGUCUCCCUCCAAAGGAGAAGACUGCGGGUUCGAGACCCGUACGGAACG [A15U U16G U35A U59A] | ≤ 0.5
4 | GUUCCGUUGGCGUAAAGGUAACGCGUCUCCCUCCUGAGGAGAAGACUGCGAGUUCGAGUCCCGUACGGAACG [U16A A36G G51A] | ≤ 0.5
5 | GUUCCGUUGGCGUAAAGGUAUCGCGUCUCACUCCUAAAGAGAAGACUGCGGGUUAGAGUCCCGUCCGGAACG [U16A A21U C30A G38A C55A A65C] | ≤ 0.5
6 | GUUCCGUUGGCGUAUUGGUAACGCGUCUCCCUCCUAAGAAGAAGACUGCGGGUUCGAGUCCCGUACGGAACG [A15U G39A] | 0.667
7 | GUUCCGUUGGCGUAUUGGUAACGCGUCUCCCUCCUAACAAGACGACUACGGGUUCGAGUCCCGUACGGAACG [A15U G38C G39A A43C G48A] | ≤ 0.5
8 | GUUCCGUUGGCGUAAAGGUCACGCGUCUCCCUCCUAAGGAGAAGACUGCGGGCUCGAGUCCCGUACGGAACG [U16A A20C U53C] | 0.599
9 | GUUCCGUUGGCGUAUUGGUAACGCGUCUCCCUUCUAAGGAGAACACUGCGGGUUAGAGUCCCGUACGGAACG [A15U C33U G44C C55A] | ≤ 0.5
10 | GUUCCGUUGGCGUAUUGGUAACGCCUCUCCCUCCUAAGGAGAAGACUGCGGGUUCGAGUCCCGUACGAAACG [A15U G25C G68A] | ≤ 0.5
11 | GUUCCGUUGGCGUAUUGGUAACGCGUCUCCCUCCUAAGGAGAAGACUGCGGGUUCGAGUCCUGUACGGAACG [A15U C62U] | 0.787
12 | GUUCCGUUGGCGUAAAGGUAGUGCGUCUCCCUCCUAAGGAGAAGACUCCGGGUUCGAGUCCCCUACGGAACG [U16A A21G C22U G48C G63C] | ≤ 0.5
13 | GUUCCGUUGGCGUAAAGGUAACGCGUCUCCCUCCUAAGGAGUAGACUGCGGGAUCGAGUCCCGUACGGAACG [U16A A42U U53A] | ≤ 0.5
14 | GUUCCGUUGGCGUAAAGGUAACGCGUCUCCCUCCUAAGGAGACGGCUGCGGGUUCGAGUCCCGUACGGAACG [U16A A43C A45G] | 0.988
15 | GUUCCGUUGGCGUAUUGGUAACGCGUCUCCCUCCUAAGGAGAAGACUGGGGGUUUGAGUCCCGUUCGGAACG [A15U C49G C55U A65U] | 0.56
16 | GUUCCGUUGGCGUAUUGGUAACGCGUCUCGCUCCUAAGGAGAAGACUGCGGGUUCGAGUCUCGUACGAAACG [A15U C30G C61U G68A] | ≤ 0.5
17 | GUUCCGUUGGCGUAAAGGUUACGGGUCUCCCUGCUAAGGAGAAGACUGCGGGUUCGAGUCCCGUACGGAACG [U16A A20U C24G C33G] | ≤ 0.5
18 | GUUCCGUUGGCGUAUUGGUAACGCGUCUCCCUCCUAAGGAGAAGACUGCGGGUUCGAGUGUCGUACGAAACG [A15U C60G C61U G68A] | ≤ 0.5
19 | GUUCCGUUGGCGUAUUGGUAACGCGUCUCCCUCCUAAGGAGAAGACUGCGGGUUCGAGCCCCGUACGGAACG [A15U U59C] | 0.788

Row | Variant | yeast fitness
20 | GUUCCGUUGGCGUAUUGGUAACGCGUCUCCCUCCUAAGGAGAAGACUGCGGCUUCGAGUCCCGUUCCGAACG [A15U G52C A65U G67C] | ≤ 0.5
21 | GUUCCGUUGGCGUAUUGGUAACGCGUCUCCCUCCUAAGGAGAAGACUGCGGGUUCGAGUCCCAUACGGCACG [A15U G63A A69C] | 0.539
22 | GUUCCGUUGGCGUAAAGGUAUCGCGUCUCCCUGCUAAGGAGAAGACUGCGGGUUCGAGUCCCGUACGGAACG [U16A A21U C33G] | ≤ 0.5
23 | GUUCCGUUGGCGUAUUGGUAACGCGUCUCUCUCCUAAGGAGAAGACUGCGGGUUCGAGUCCCGUACGGAACG [A15U C30U] | 0.859
24 | GUUCCGUUGGCGUAUUGGUAACGCGUCUCCUUUCUAAGGAGAAGACUGCGGGUUCGAGUCCCGUACAGAACG [A15U C31U C33U G67A] | 0.642
25 | GUUCCGUUGGCGUAUUGGUAACGCGUCUCCCUCCUAAGGAGAAAACUGCGGGUUCGAAUCCCGUACGCAACG [A15U G44A G58A G68C] | ≤ 0.5
26 | GUUCCGUUGGCGUAUUGGUAACACGUCUCCCUCCUAAGGAGAAGACUGCGGGUUCGAGUGCCGUACGGAACG [A15U G23A C60G] | ≤ 0.5
27 | GUUCCGUUGGCGUAUUGGUAACGCGUCUACCUCCUAAGGAGAAGACUGCGGGUUAGAGUCCCGUACGGAACG [A15U C29A C55A] | ≤ 0.5
28 | GUUCCGUUGGCGUAAAGGUAACGCGUCUCCCUCCUAAGGAGAGGCCUGCGGGUUCGAGUCCCGUACGGAACG [U16A A43G A45C] | ≤ 0.5
29 | GUUCCGUUGGCGUAAAGGUAACGCGUCUCCCUCCUGAGGAGAAGACUGCGGGUUCGUGUCCCGUACGGAGCG [U16A A36G A57U A70G] | ≤ 0.5
30 | GUUCCGUUGGCGUAUUGGUAACGCGUCACCCUCCUAAGGAGAAGAAUGCGGGUUCGAGUCCCGUACGGAACG [A15U U28A C46A] | 0.507
31 | GUUCCGUUGGCGUAUUGGUAACGCGUCUCCCUCCUAAGGAGAACACUGCGGGUUCGAGUCCCGUACGGAACG [A15U G44C] | 0.727
32 | GUUCCGUUGGCGUAUUGGUAACGCGUCUCCUUCCUAAGGAGAAGACUGUGGAUUCGUCUCCCGUACGGAACG [A15U C31U C49U G52A A57U G58C] | ≤ 0.5
33 | GUUCCGUUGGCGUAUUGGUAACGCGUCUCCCUCCUAAGGAGAAGACUGCGGGUUCGAGUGCCGUACAGAACG [A15U C60G G67A] | ≤ 0.5
34 | GUUCCGUUGGCGUAUUGGUAACGCGUCUCCCUCCUAACAAGACGACUGCGGGUUCGUGUCCCGUACGGAACG [A15U G38C G39A A43C A57U] | ≤ 0.5
35 | GUUCCGUUGGCGUAAAGGUACCGCGUCUCGCUCCUGAGGAGAAGACUGCGCAUUCGAGUCCCGUACGGAACG [U16A A21C C30G A36G G51C G52A] | ≤ 0.5
36 | GUUCCGUUGGCGUAUUGGUAACGCGUCUCUCUCCUAGGGAGAAGACUGCGGGUUCGAGACCCGUACGGAACG [A15U C30U A37G U59A] | ≤ 0.5
37 | GUUCCGUUGGCGUAUUGGUAACGCAUCUCCCUCCUAAGGAGAAGACUGCGGGUUGGAGUCCCGUACGGAACG [A15U G25A C55G] | 0.555
38 | GUUCCGUUGGCGUAUUGCUAGCGCGUCUCCCUCCUAAGGAGAAGACUGCGGGUUCGAGACGCGUACGGAACG [A15U G18C A21G U59A C61G] | ≤ 0.5
